From ChEMBL document CHEMBL1157537 (J Med Chem, 2008) come the findings set out here.

The test system of assay [1] is Rattus norvegicus. Kind of assay: Inhibition of ovulation in rat assessed as reduction in number of ova at 0.25 to 2.0 mg/kg, po for 5 days. In kind it is functional, organism-based. A digest of the protocol:
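Female rats (n = 6 per group) received vehicle or progestin for 5 days at 0.25, 1.0 or 2.0 mg/kg. The number of ova per rat and the number of rats ovulating were then determined.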

Assay [2] concerns the target T1, Glucocorticoid receptor (Homo sapiens) (UniProt P04150).
T1 sequence (whole entry): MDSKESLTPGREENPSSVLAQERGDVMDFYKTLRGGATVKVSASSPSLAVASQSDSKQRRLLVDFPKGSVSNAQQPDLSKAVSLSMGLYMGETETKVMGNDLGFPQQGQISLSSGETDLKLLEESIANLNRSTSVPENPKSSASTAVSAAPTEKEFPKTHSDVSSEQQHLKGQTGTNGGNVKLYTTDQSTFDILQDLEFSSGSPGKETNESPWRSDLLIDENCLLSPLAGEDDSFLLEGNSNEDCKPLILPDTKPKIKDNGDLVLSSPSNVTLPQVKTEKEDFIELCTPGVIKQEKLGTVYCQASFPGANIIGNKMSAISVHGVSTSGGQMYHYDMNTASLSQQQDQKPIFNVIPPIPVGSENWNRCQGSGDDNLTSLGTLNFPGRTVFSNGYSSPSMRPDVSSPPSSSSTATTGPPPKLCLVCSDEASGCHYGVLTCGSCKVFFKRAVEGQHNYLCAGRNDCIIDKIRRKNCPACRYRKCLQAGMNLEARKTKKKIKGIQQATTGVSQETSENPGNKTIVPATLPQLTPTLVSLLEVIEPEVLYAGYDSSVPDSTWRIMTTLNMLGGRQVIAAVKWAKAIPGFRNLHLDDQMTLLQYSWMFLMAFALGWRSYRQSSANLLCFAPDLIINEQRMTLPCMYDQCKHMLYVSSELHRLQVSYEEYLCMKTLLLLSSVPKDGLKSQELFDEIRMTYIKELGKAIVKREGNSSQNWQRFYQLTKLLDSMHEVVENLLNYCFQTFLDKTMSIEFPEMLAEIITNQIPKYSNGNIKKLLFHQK
Put plainly: Agonist activity at human glucocorticoid receptor relative to Dexamethasone. In kind it is functional.

The target in assay [3] is T2, Mineralocorticoid receptor (Homo sapiens) (UniProt P08235).
T2 sequence (whole entry): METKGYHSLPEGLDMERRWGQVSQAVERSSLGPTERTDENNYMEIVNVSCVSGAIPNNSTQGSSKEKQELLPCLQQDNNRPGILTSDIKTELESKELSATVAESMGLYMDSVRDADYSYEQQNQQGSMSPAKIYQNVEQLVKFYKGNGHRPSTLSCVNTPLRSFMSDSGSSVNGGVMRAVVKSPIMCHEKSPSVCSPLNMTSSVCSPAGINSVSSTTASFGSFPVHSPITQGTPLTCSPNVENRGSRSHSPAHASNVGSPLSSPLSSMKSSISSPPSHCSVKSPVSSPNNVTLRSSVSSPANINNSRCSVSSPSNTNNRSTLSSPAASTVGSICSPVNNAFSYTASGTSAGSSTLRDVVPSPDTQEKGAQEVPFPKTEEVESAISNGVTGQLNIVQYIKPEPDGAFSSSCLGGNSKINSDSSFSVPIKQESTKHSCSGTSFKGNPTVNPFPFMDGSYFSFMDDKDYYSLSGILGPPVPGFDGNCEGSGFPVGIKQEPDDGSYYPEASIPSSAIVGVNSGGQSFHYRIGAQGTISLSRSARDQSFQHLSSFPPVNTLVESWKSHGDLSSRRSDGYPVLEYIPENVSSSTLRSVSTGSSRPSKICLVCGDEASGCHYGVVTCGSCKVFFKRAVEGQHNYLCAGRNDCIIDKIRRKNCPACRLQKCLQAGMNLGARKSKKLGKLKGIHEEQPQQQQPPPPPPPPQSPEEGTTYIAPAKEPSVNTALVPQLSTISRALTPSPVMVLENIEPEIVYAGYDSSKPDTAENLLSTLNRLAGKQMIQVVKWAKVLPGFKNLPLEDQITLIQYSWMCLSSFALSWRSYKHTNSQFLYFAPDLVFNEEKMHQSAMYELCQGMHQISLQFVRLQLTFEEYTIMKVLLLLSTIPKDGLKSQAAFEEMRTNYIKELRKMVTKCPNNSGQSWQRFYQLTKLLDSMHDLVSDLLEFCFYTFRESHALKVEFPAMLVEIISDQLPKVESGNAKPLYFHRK
Put plainly: Antagonist activity at human mineralocorticoid receptor relative to aldosterone. The format is functional.

The test system of another assay is Oryctolagus cuniculus. Kind of assay: Progestational activity in New Zealand white rabbit uterine epithelium at 0.10 mg/kg, po after 3 days by Clauberg-McPhail assay. In kind it is functional, organism-based. Also on record: dose 0.1 mg/kg.
Assay [4] is filed under the species Rattus norvegicus. Kind of assay: Progestational activity in estrone-treated ovariectomized rat assessed as inhibition of medroxyprogesterone acetate-induced effect on vaginal epithelial thickness. The format is functional, organism-based. A digest of the protocol:
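Antagonist mode of the estrone-treated ovariectomized rat multi-endpoint model: compound was combined with MPA plus estrone, with vehicle and estrone-only groups. Endpoints were uterine epithelial cell height, vaginal epithelial thickness and mammary alveolar bud proliferation.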

Assay [5] is filed under the species Rattus norvegicus. Put plainly: Progestational activity in estrone-treated ovariectomized rat assessed as effect on vaginal epithelial thickness. The format is functional, organism-based. A digest of the protocol:
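Ovariectomized rats were treated with estrone, alone or combined with test progestin, and compared with vehicle and estrone-only groups. Endpoints were uterine epithelial cell height, vaginal epithelial thickness and mammary alveolar bud proliferation.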

Molecules are shown by their SMILES. Activity calls are given as the source filed them. The rule behind the calls is not given here.

On to `CC1=C[C@@H]([C@@H]2Oc3c(F)cc(F)cc3-c3ccc4c(c32)C(C)=CC(C)(C)N4)CCC1` (stereo in doubt; (-)-5c), for which the outcome with Rattus norvegicus [1], in the assay on Oryctolagus cuniculus and in the assay listed under Rattus norvegicus [5] was Active. In addition, the results for the Efficacy in assay [2] and in assay [3] were 6% and 93%, respectively. For the same molecule, the outcome in the assay listed under Rattus norvegicus [4] was inactive.
